{"source": "ChEMBL document CHEMBL4819106", "about": "“Aminopyrazole based CDK9 PROTAC sensitizes pancreatic cancer cells to venetoclax” (Bioorg Med Chem Lett, 2021)", "key": {"MIA PaCa-2 [1]": {"tested_on": "MIA PaCa-2", "assay": "Antiproliferative activity against human MIA PaCa-2 cells assessed as sensitizing activity by measuring combination index at ED75 measured after 3 days in presence of ABT- 263 by Prestoblue assay", "type": "functional", "settings": "time 3 day", "in_short": "(§1)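 MiaPaCa2 cells were treated for 3 days with the CDK9 degrader and a Bcl2-family inhibitor (ABT-263, ABT-199 or WEHI-539), singly and combined. Viability was read by PrestoBlue. Combination index values were calculated with CalcuSyn at effective doses ED50, ED75 and ED90.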"}, "[2]": {"target": "Cyclin-dependent kinase 9 (Homo sapiens, UniProt P50750)", "sequence (P50750 whole entry)": "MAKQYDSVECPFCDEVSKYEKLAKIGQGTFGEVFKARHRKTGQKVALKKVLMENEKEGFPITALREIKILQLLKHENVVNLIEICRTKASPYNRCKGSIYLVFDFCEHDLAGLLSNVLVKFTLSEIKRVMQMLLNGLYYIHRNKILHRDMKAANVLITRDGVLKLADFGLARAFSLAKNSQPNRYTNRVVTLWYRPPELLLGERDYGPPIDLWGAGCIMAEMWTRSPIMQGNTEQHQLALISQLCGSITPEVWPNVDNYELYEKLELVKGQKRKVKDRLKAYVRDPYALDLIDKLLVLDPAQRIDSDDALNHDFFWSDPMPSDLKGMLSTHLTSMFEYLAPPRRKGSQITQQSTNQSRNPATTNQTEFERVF", "assay": "Binding affinity to CDK9 (unknown origin)"}, "[3]": {"target": "Protein cereblon/Cyclin-dependent kinase 6 (Homo sapiens) (UniProt Q00534+Q96SW2)", "sequence (Q00534 whole entry, looked up)": "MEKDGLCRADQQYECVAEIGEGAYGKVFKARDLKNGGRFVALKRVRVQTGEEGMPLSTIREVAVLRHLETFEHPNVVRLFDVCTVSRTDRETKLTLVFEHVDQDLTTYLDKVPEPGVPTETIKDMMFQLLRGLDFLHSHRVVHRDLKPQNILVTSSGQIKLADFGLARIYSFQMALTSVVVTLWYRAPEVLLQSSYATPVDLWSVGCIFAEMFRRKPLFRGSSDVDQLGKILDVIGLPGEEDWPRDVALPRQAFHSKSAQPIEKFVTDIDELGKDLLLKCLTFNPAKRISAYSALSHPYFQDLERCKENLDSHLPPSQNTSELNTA", "sequence (Q96SW2 whole entry, looked up)": "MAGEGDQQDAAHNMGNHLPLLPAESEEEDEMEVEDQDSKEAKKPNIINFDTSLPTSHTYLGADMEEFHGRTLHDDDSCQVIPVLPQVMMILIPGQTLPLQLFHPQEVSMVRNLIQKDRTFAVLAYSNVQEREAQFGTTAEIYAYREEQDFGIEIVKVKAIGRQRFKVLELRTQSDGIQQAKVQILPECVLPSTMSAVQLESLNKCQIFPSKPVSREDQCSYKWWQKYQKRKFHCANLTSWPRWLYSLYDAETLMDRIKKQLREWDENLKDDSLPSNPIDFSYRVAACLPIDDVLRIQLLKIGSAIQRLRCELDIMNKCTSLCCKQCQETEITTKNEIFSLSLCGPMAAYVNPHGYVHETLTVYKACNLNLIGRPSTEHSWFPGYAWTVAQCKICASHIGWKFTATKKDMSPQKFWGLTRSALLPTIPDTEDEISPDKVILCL", "assay": "Protac activity at CDK6/CRBN in human HEK293 cells assessed as degradation of CDK6 at 1 uM measured upto 24 hrs by Western blot analysis", "type": "cell-based", "settings": "time hrs <=24", "in_short": "(§2)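 Time course in HEK293 cells at 1 μM degrader; lysates collected at indicated time points up to 24 h and probed by western blot for the various CDKs.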"}, "[4]": {"target": "T1, Cyclin-dependent kinase 2 (Homo sapiens, UniProt P24941)"}, "[5]": {"target": "T2, Protein cereblon/Cyclin-dependent kinase 9 (Homo sapiens, UniProt P50750+Q96SW2)", "assay": "Protac activity at CDK9/CRBN in human SUIT-2 cells assessed as degradation of CDK9", "type": "cell-based"}, "MIA PaCa-2 [6]": {"tested_on": "MIA PaCa-2", "assay": "Antiproliferative activity against human MIA PaCa-2 cells assessed as sensitizing activity by measuring combination index at ED75 measured after 3 days in presence of WEHI-539 by Prestoblue assay", "type": "functional", "settings": "time 3 day", "in_short": "as §1"}, "[7]": {"target": "T1, Cyclin-dependent kinase 2", "remark": "listed apart in the source"}, "MIA PaCa-2 [8]": {"tested_on": "MIA PaCa-2", "assay": "Antiproliferative activity against human MIA PaCa-2 cells assessed as sensitizing activity by measuring combination index at ED50 measured after 3 days in presence of ABT- 263 by Prestoblue assay", "type": "functional", "settings": "time 3 day", "in_short": "as §1"}, "[9]": {"target": "Cyclin-dependent kinase 7 (Homo sapiens) (UniProt P50613)", "sequence (P50613 whole entry)": "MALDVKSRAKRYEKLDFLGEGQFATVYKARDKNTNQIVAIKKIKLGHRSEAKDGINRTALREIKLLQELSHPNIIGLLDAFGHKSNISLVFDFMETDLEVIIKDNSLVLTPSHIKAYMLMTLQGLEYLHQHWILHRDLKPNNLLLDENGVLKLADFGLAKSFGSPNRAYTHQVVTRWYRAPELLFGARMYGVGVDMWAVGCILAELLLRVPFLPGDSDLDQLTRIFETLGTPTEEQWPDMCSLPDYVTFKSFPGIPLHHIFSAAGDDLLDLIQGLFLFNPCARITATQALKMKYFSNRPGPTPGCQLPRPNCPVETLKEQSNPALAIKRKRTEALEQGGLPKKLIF", "assay": "Inhibition of CDK7 in human HEK293 cells assessed as reduction in CDK7 level at 10 uM incubated for 24 hrs in presence of flavopiridol by Western blot analysis", "type": "cell-based"}, "[10]": {"target": "T3, Protein cereblon/Cyclin-dependent kinase 12 (Homo sapiens) (UniProt Q9NYV4+Q96SW2)", "T3 sequence (Q96SW2 whole entry, looked up)": "as the sequence (Q96SW2 whole entry, looked up) above", "T3 sequence (Q9NYV4 whole entry, looked up)": "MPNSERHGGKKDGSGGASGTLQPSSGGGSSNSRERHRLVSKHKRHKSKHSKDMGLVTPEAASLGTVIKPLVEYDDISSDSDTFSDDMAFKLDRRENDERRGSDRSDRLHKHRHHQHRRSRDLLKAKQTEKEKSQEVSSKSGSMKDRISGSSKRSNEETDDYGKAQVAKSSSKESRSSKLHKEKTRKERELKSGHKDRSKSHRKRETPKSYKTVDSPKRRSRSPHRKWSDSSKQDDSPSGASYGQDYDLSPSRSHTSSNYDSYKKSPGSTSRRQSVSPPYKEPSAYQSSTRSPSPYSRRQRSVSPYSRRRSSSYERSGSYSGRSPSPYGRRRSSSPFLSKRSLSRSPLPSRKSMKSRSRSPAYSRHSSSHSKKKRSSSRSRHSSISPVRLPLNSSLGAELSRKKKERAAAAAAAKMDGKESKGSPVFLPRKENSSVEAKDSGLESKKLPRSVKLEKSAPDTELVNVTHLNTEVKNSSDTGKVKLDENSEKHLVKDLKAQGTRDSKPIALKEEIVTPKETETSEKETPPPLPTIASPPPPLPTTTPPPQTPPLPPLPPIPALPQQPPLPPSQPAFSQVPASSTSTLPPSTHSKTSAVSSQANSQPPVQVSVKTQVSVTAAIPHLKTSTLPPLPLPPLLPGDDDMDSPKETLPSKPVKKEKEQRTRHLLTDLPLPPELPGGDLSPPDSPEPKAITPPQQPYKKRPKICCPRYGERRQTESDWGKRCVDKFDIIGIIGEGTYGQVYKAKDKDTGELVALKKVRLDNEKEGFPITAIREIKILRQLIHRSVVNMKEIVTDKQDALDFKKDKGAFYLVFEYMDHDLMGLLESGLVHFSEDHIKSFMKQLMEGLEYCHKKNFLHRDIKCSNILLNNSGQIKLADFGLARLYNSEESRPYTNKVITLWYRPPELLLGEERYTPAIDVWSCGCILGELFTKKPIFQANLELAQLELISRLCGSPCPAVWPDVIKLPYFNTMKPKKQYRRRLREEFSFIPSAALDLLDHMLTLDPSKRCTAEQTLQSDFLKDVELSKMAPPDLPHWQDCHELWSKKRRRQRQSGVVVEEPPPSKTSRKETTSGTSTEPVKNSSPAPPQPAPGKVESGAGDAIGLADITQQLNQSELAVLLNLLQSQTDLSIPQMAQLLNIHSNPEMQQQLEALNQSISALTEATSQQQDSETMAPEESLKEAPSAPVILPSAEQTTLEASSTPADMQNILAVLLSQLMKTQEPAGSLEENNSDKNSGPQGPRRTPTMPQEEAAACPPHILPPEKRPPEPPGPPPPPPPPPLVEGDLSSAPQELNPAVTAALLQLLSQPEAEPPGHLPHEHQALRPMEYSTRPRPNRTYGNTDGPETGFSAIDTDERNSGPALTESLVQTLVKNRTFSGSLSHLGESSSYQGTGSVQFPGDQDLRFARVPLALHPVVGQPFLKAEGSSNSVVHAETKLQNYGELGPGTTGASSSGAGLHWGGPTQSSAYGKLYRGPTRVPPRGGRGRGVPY", "assay": "Protac activity at CDK12/CRBN in human HEK293 cells assessed as degradation of CDK12 at 1 uM measured upto 24 hrs by Western blot analysis", "type": "cell-based", "settings": "time hrs <=24", "in_short": "as §2"}, "[11]": {"target": "T4, Protein cereblon/Cyclin-dependent kinase 4 (Homo sapiens) (UniProt P11802+Q96SW2)", "T4 sequence (P11802 2-303 limits assumed)": "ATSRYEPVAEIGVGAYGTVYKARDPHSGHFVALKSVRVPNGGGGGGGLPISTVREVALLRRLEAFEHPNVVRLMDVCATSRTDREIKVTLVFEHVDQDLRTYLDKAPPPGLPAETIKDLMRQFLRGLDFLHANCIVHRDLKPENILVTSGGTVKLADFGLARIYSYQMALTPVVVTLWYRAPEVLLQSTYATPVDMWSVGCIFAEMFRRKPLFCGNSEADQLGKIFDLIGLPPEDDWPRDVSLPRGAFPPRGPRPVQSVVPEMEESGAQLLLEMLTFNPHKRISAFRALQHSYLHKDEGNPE", "T4 sequence (Q96SW2 whole entry partner)": "as the sequence (Q96SW2 whole entry, looked up) above", "assay": "Protac activity at CDK4/CRBN in human HEK293 cells assessed as degradation of CDK4 at 0.01 to 10 uM incubated for 24 hrs by Western blot analysis", "type": "cell-based", "settings": "dose 0.01-10 µM"}, "[12]": {"target": "T5, Protein cereblon/Cyclin-dependent kinase 1 (Homo sapiens) (UniProt P06493+Q96SW2)", "T5 sequence (P06493 whole entry, looked up)": "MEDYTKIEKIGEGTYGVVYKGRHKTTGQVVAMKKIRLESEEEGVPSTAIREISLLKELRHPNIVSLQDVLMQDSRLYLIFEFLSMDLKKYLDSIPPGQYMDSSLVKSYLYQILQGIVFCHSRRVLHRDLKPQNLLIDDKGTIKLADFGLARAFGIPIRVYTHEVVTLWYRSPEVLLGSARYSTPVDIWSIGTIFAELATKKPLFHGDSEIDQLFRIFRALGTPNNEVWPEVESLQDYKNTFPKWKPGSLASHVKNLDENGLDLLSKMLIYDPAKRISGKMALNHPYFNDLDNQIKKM", "T5 sequence (Q96SW2 whole entry, looked up)": "as the sequence (Q96SW2 whole entry, looked up) above", "assay": "Protac activity at CDK1/CRBN in human HEK293 cells assessed as degradation of CDK1 at 1 uM measured upto 24 hrs by Western blot analysis", "type": "cell-based", "settings": "time hrs <=24", "in_short": "as §2"}, "[13]": {"target": "T6, Protein cereblon/Cyclin-dependent kinase 7 (Homo sapiens) (UniProt P50613+Q96SW2)", "T6 sequence (P50613 whole entry, looked up)": "as the sequence (P50613 whole entry) above", "T6 sequence (Q96SW2 whole entry, looked up)": "as the sequence (Q96SW2 whole entry, looked up) above", "assay": "Protac activity at CDK7/CRBN in human HEK293 cells assessed as degradation of CDK7 at 0.01 to 10 uM incubated for 24 hrs by Western blot analysis", "type": "cell-based", "settings": "dose 0.01-10 µM"}, "[14]": {"target": "Protein cereblon/Cyclin-dependent kinase 2 (Homo sapiens) (UniProt P24941+Q96SW2)", "assay": "Protac activity at CDK2/CRBN in human HEK293 cells assessed as degradation of CDK2 at 1 uM measured upto 24 hrs by Western blot analysis", "type": "cell-based", "settings": "time hrs <=24", "in_short": "as §2"}, "[15]": {"target": "T3, Protein cereblon/Cyclin-dependent kinase 12 (Homo sapiens)", "assay": "Protac activity at CDK12/CRBN in human HEK293 cells assessed as degradation of CDK12 at 0.01 to 10 uM incubated for 24 hrs by Western blot analysis", "type": "cell-based", "settings": "dose 0.01-10 µM"}, "[16]": {"target": "T7, Protein cereblon/Cyclin-dependent kinase 8 (Homo sapiens) (UniProt P49336+Q96SW2)", "T7 sequence (P49336 whole entry, looked up)": "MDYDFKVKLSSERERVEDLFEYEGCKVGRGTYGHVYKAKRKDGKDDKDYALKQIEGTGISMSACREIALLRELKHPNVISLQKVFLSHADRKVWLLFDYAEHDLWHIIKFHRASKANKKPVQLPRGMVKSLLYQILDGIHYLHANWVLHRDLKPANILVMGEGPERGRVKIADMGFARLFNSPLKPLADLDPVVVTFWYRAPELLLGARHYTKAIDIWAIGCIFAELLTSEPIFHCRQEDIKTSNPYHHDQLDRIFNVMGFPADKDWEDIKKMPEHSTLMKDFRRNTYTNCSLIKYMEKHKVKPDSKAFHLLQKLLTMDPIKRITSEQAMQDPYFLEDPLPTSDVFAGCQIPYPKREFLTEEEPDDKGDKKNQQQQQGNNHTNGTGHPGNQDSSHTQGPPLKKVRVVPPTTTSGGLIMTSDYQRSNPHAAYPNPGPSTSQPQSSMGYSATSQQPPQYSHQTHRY", "T7 sequence (Q96SW2 whole entry, looked up)": "as the sequence (Q96SW2 whole entry, looked up) above", "assay": "Protac activity at CDK8/CRBN in human HEK293 cells assessed as degradation of CDK8 at 0.01 to 10 uM incubated for 24 hrs by Western blot analysis", "type": "cell-based", "settings": "dose 0.01-10 µM"}, "[17]": {"target": "T4, Protein cereblon/Cyclin-dependent kinase 4 (Homo sapiens)", "assay": "Protac activity at CDK4/CRBN in human HEK293 cells assessed as degradation of CDK4 at 1 uM measured upto 24 hrs by Western blot analysis", "type": "cell-based", "settings": "time hrs <=24", "in_short": "as §2"}, "[18]": {"target": "T5, Protein cereblon/Cyclin-dependent kinase 1 (Homo sapiens)", "assay": "Protac activity at CDK1/CRBN in human HEK293 cells assessed as degradation of CDK1 at 1 uM incubated for 24 hrs in presence of MG132 by Western blot analysis", "type": "cell-based", "in_short": "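HEK293 cells co-treated for 24 h with degrader and increasing concentrations of proteasome inhibitor MG132; lysates examined by western blot.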"}, "[19]": {"target": "T6, Protein cereblon/Cyclin-dependent kinase 7 (Homo sapiens)", "assay": "Protac activity at CDK7/CRBN in human HEK293 cells assessed as degradation of CDK7 at 10 uM incubated for 24 hrs in presence of pomalidomide by Western blot analysis", "type": "cell-based", "in_short": "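Competition in HEK293 cells: 10 μM pomalidomide (CRBN ligand) alone or combined with 1 μM degrader for 24 h; lysates analysed by western blot.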"}, "[20]": {"target": "T2, Protein cereblon/Cyclin-dependent kinase 9", "assay": "Protac activity at CDK9/CRBN in human HEK293 cells assessed as degradation of CDK9 at 1 uM measured up to 24 hrs by Western blot analysis", "type": "cell-based", "settings": "time hrs <=24", "in_short": "as §2"}, "MIA PaCa-2 [21]": {"tested_on": "MIA PaCa-2", "assay": "Antiproliferative activity against human MIA PaCa-2 cells assessed as sensitizing activity by measuring combination index at ED90 measured after 3 days in presence of ABT- 199 by Prestoblue assay", "type": "functional", "settings": "time 3 day", "in_short": "as §1"}, "[22]": {"target": "Cyclin-dependent kinase 5 (Homo sapiens, UniProt Q00535)", "sequence (Q00535 whole entry)": "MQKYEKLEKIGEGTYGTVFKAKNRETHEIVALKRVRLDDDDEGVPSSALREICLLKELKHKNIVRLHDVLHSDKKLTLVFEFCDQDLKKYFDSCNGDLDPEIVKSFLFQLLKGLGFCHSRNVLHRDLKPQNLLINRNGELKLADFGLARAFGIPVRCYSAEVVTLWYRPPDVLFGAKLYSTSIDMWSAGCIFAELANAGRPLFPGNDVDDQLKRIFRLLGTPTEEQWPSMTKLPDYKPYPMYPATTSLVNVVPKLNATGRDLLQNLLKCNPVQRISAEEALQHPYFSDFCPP", "assay": "Binding affinity to CDK5 (unknown origin)"}, "[23]": {"target": "T7, Protein cereblon/Cyclin-dependent kinase 8 (Homo sapiens)", "assay": "Protac activity at CDK8/CRBN in human HEK293 cells assessed as degradation of CDK8 at 1 uM measured upto 24 hrs by Western blot analysis", "type": "cell-based", "settings": "time hrs <=24", "in_short": "as §2"}, "[24]": {"target": "T2, Protein cereblon/Cyclin-dependent kinase 9", "assay": "Protac activity at CDK9/CRBN in human MIA PaCa-2 cells assessed as degradation of CDK9", "type": "cell-based"}, "MIA PaCa-2 [25]": {"tested_on": "MIA PaCa-2", "assay": "Antiproliferative activity against human MIA PaCa-2 cells assessed as sensitizing activity by measuring combination index at ED50 measured after 3 days in presence of WEHI-539 by Prestoblue assay", "type": "functional", "settings": "time 3 day", "in_short": "as §1"}, "[26]": {"target": "CDK9/Cyclin K (Homo sapiens) (UniProt P50750+O75909)", "assay": "Protac activity at Cyclin K/CRBN in human HEK293 cells assessed as degradation of cyclin K at 0.01 to 10 uM incubated for 24 hrs by Western blot analysis", "type": "cell-based", "settings": "dose 0.01-10 µM"}, "[27]": {"target": "Protein cereblon/Cyclin-dependent kinase 5 (Homo sapiens) (UniProt Q00535+Q96SW2)", "sequence (Q00535 whole entry, looked up)": "as the sequence (Q00535 whole entry) above", "sequence (Q96SW2 whole entry, looked up)": "as the sequence (Q96SW2 whole entry, looked up) above", "assay": "Protac activity at CDK5/CRBN in human HEK293 cells assessed as degradation of CDK5 at 0.01 to 10 uM incubated for 24 hrs by Western blot analysis", "type": "cell-based", "settings": "dose 0.01-10 µM"}, "[28]": {"target": "T2, Protein cereblon/Cyclin-dependent kinase 9", "assay": "Protac activity at CDK9/CRBN in human HEK293 cells assessed as degradation of CDK9 incubated for 24 hrs by Western blot analysis", "type": "cell-based", "in_short": "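HEK293 cells were treated with increasing concentrations (0.01–10 μM) for 24 hr. Lysates were analysed by western blot for CDK9 degradation.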"}}, "note": "The source made the active and inactive calls. No cut-off for these calls is given here.", "data": [{"compound": "O=C(CCCOc1ccc(CC(=O)Nc2cc(C3CCC3)[nH]n2)cc1)NCCCCNc1cccc2c1C(=O)N(C1CCC(=O)NC1=O)C2=O", "note": "(centres undefined)", "values": [{"measurement": "CI", "setting": "MIA PaCa-2 [1]", "result": 0.12}, {"measurement": "Kd", "setting": "[2]", "result": 1050, "unit": "nM"}, {"measurement": "Activity", "setting": "[3]", "result": "inactive"}, {"measurement": "Kd", "setting": "[4]", "result": 385, "unit": "nM"}, {"measurement": "Activity", "setting": "[5]", "result": "Active"}, {"measurement": "CI", "setting": "MIA PaCa-2 [6]", "result": 0.6}, {"measurement": "IC50", "setting": "[7]", "result": 155, "unit": "nM"}, {"measurement": "CI", "setting": "MIA PaCa-2 [8]", "result": 0.16}, {"measurement": "Activity", "setting": "[9]", "result": "inactive"}, {"measurement": "Activity", "setting": "[10]", "result": "inactive"}, {"measurement": "Activity", "setting": "[11]", "result": "inactive"}, {"measurement": "Activity", "setting": "[12]", "result": "inactive"}, {"measurement": "Activity", "setting": "[13]", "result": "inactive"}, {"measurement": "Activity", "setting": "[14]", "result": "inactive"}, {"measurement": "Activity", "setting": "[15]", "result": "inactive"}, {"measurement": "Activity", "setting": "[16]", "result": "inactive"}, {"measurement": "Activity", "setting": "[17]", "result": "inactive"}, {"measurement": "Activity", "setting": "[18]", "result": "inactive"}, {"measurement": "Activity", "setting": "[19]", "result": "inactive"}, {"measurement": "Activity", "setting": "[20]", "result": "Active"}, {"measurement": "CI", "setting": "MIA PaCa-2 [21]", "result": 0.001}, {"measurement": "Kd", "setting": "[22]", "result": 815, "unit": "nM"}, {"measurement": "Activity", "setting": "[23]", "result": "inactive"}, {"measurement": "Activity", "setting": "[24]", "result": "Active"}, {"measurement": "CI", "setting": "MIA PaCa-2 [25]", "result": 1}, {"measurement": "Activity", "setting": "[26]", "result": "inactive"}, {"measurement": "Activity", "setting": "[27]", "result": "inactive"}, {"measurement": "Activity", "setting": "[28]", "result": "Dose-Dependent Effect"}, {"measurement": "DC50", "setting": "[28]", "result": 158, "unit": "nM"}]}]}
